Results: article PMC4301979 (Nature chemical biology, 2015)

Assays:
[1] = system: PS lipase activity of mouse peritoneal macrophages; assay: PS lipase activity of membrane proteomes of peritoneal macrophages; type: biochemical; conditions: vehicle- and LPS-stimulated macrophages; 1 µM, 30 min, 37 °C
How it was run: (§1)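 Membrane proteome (20 μg) incubated with 100 μM lipid substrate in PBS (100 μL), shaking, […] for 30 min. Quenched with 2:1 CHCl3:MeOH and internal standard, then extracted twice. Product quantified by LC-QTOF-MS, ESI negative mode, as peak area relative to internal standard. Non-enzymatic rate from heat-denatured proteome (95 °C, 15 min) subtracted.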

ABHD16A [2] = target: T1, ABHD16A (Homo sapiens, UniProt O95870); assay: competitive gel-based ABPP, K562 cells treated in situ; type: cell-based; conditions: in situ IC50 for ABHD16A, 4 h treatment, 37 °C
T1 sequence (O95870 1-558): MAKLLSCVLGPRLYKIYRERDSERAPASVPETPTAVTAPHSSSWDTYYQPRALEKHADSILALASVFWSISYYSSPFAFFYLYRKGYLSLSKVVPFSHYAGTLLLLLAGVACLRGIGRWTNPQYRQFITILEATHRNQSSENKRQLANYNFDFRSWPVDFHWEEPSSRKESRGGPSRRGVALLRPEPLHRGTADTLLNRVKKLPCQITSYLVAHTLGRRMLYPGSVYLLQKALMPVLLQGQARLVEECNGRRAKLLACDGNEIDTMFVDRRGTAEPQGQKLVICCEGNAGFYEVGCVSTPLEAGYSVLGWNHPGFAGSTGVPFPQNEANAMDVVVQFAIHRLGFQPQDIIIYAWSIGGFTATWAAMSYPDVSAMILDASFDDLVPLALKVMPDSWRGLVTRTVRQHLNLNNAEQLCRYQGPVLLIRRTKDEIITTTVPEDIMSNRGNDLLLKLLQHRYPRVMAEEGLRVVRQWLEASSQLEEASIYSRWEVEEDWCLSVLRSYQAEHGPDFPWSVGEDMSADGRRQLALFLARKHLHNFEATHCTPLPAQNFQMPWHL

ABHD16A [3] = target: T1, ABHD16A; assay: ABPP-SILAC of serine hydrolase activities in COLO205 cells treated in situ; type: cell-based; conditions: 1 μM, 4 h, 37 °C
[4] = system: thioglycollate-elicited mouse peritoneal macrophages; assay: secreted cytokines of thioglycollate-elicited peritoneal macrophages; type: cell-based; conditions: 4 h
How it was run: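 Peritoneal macrophages elicited by thioglycollate from wild-type, ABHD12−/− or ABHD16A−/− mice. 2 x 10^6 cells allowed to adhere 2 h, then washed. Test compound (1 μM) or DMSO applied for 4 h in serum-free, phenol red-free RPMI, then LPS (5 μg/mL, 7 h, in PBS). Cytokines measured in 0.5 mL harvested medium by mouse single-analyte ELISA.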

COLO205 cells = assay: LC-MS-based lipid profiling of treated cells; type: cell-based, human; conditions: COLO205, 1 μM, 4 h
How it was run: (§2)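 Cells grown in RPMI 1640 with 10% FCS and penicillin-streptomycin. 3 x 10^6 cells washed, then exposed to test compound (1 μM) or DMSO for 4 h at 37 °C, 5% CO2, in serum-free, phenol red-free RPMI. Media and cells extracted with 2:1 CHCl3:MeOH plus internal standards. Lipids quantified by LC-MS MRM (ESI) as peak area versus unnatural internal standard, normalized to cell number.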

[5] = system: additional off-targets (serine hydrolase activities); assay: ABPP-SILAC of serine hydrolase activities in COLO205 cells treated in situ; type: cell-based, human; conditions: 1 μM, 4 h, 37 °C
ABHD16A [6] = target: T1, ABHD16A; assay: PS substrate; type: biochemical; conditions: 95% interval for the reported IC50 value, human ABHD16A PS lipase activity
[7] = system: thioglycollate-elicited mouse peritoneal macrophages; assay: cellular and secreted lyso-PS of thioglycollate-elicited peritoneal macrophages; type: cell-based; conditions: 4 h
How it was run: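 Thioglycollate-elicited peritoneal macrophages from wild-type, ABHD12−/− or ABHD16A−/− mice. 2 x 10^6 cells plated and adhered 2 h at 37 °C. Washed, then test compound (1 μM) or DMSO given for 4 h in serum-free, phenol red-free RPMI. LPS 5 μg/mL in PBS for 7 h. Media (4 mL) and cells extracted with CHCl3:MeOH. Lipids quantified by LC-MS MRM against internal standards, normalized to cell number.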

ABHD16A [8] = target: T1, ABHD16A; assay: gel-based ABPP of LCLs treated in situ; type: cell-based; conditions: 1 µM, 4 h in situ
ABHD16A [9] = target: T1, ABHD16A; assay: biochemical; type: binding
mouse ABHD16A = target: T2, mouse ABHD16A (Mus musculus, UniProt Q9Z1Q2); assay: competitive gel-based ABPP, mouse ABHD16A-transfected HEK293T proteome; type: binding
T2 sequence (Q9Z1Q2 1-558): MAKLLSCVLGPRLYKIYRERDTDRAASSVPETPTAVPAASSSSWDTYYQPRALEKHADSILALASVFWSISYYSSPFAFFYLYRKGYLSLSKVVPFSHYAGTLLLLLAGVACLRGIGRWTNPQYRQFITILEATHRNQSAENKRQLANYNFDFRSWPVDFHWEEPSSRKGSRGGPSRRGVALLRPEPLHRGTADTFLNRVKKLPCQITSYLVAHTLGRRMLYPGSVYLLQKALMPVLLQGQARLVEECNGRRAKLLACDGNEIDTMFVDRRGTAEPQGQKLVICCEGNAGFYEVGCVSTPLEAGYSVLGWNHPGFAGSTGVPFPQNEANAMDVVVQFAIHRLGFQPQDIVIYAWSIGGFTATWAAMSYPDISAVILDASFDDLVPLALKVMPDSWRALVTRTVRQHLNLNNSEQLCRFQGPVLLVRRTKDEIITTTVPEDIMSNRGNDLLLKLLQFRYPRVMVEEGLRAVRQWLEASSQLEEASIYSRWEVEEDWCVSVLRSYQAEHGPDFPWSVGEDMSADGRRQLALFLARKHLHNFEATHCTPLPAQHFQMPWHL

[10] = system: PS lipase activity of human LCLs; assay: PS lipase activity of membrane proteomes of lymphoblast cell lines; type: biochemical; conditions: 1 µM, 30 min, 37 °C; all LCL samples
How it was run: as §1

[11] = system: human lymphoblast cell lines (LCLs); assay: targeted LC-MS analysis of lyso-PS in LCLs; type: cell-based; conditions: 1 μM, 4 h
How it was run: as §2

ABHD16A/BAT5 = conditions: read-out: IC50, competitive ABPP; uncharacterized 60 kDa membrane enzyme tentatively identified as ABHD16A/BAT5; cited from earlier work
ABHD12 = conditions: read-out: IC50, competitive ABPP; brain serine hydrolases; cited from earlier work
[12] = target: T3, ABHD16A (WT and S355A mutant) (Homo sapiens, UniProt O95870); assay: activity-dependent labeling of ABHD16A in transfected HEK293T cell lysates; type: binding; conditions: 0.2 µM, 30 min, 37 °C
T3 sequence (O95870 1-558): T1 sequence (O95870 1-558)

[13] = ABHD12−/− macrophages, pre-treatment 1 μM
[14] = ABHD16A−/− macrophages, basal or LPS stimulation, 1 µM
[15] = wild-type macrophages, pre-treatment 1 μM, LPS 5 μg/mL, 7 h

## CCCCCCCCCCCCCC1OC(=O)/C1=C\CCCCC(N)=O (centres unmarked) [KC01]
[1]
  PS lipase activity of macrophage membrane proteomes: blocked
ABHD16A [2]
  IC50: ~300 nM
ABHD16A [3]
  light:heavy ratio for ABHD16A (ABPP-SILAC): 0.02
[4]; [13]
  LPS-induced increases in cytokine secretion: blocked
[4]; [14]
  secreted proinflammatory cytokines (IL-6 and TNF-α): no changes
[4]; [15]
  LPS-induced cytokine release: significantly blunted
COLO205 cells
  cellular lyso-PSs versus DMSO-treated control cells: significant reductions
  other lipids (PSs, PCs, PEs, lyso-PCs, lyso-PEs, MAGs): No changes
COLO205 cells; serum-free media
  secreted lyso-PSs (18:1 and 18:0): decreased
[5]
  partial inhibition of a handful of additional off-targets (ABPP-SILAC): 50–80%
ABHD16A [6]
  IC50: 69 to 105 nM
[7]; [13]
  LPS-induced increases in lyso-PSs: blocked
[7]; [14]
  cellular or secreted lyso-PS and other measured lipids: no changes
[7]; [15]
  basal and LPS-induced increases in cellular and secreted lyso-PSs: reduced
ABHD16A [8]
  inhibition of ABHD16A in LCLs by gel-based ABPP: confirmed inhibition
ABHD16A [9]
  IC50: 200 to 500 nM
Mouse ABHD16A
  IC50: 200 to 500 nM
[10]
  PS lipase activity of LCL membrane proteomes: inhibited
[11]; PHARC subject-derived LCL
  secreted lyso-PSs of the ABHD12-null LCL: significantly lowered
[11]; all LCLs
  cellular lyso-PSs of LCLs: decreased cellular lyso-PSs

## CCCCCCCCCCC[C@@H](C[C@@H]1OC(=O)[C@H]1CCCCCC)OC(=O)[C@H](CC(C)C)NC=O [THL, tetrahydrolipstatin]
ABHD16A/BAT5
  IC50: ~100 nM
ABHD12
  IC50: ~100 nM

## CCCCCCCCCCCCCC1OC(=O)/C1=C\CCCC(=O)NCCCCCNC(=O)c1ccc(-c2c3ccc(=[N+](C)C)cc-3oc3cc(N(C)C)ccc23)c(C(=O)[O-])c1 (centres unmarked) [WHP01]
[12]
  labeling of ABHD16A by fluorescent probe: labeled WT-ABHD16A but not the catalytic serine S355A mutant
